Activity, IC50 and Ki data for six molecules are collected here from ChEMBL document CHEMBL1133664, “Synthesis and evaluation of hydroxylated polyamine analogues as antiproliferatives” (J Med Chem, 2000).

For experiment [1], the system named is L1210. Nature of the experiment: Putrescine(PUT) levels in L1210 cells after 48 hr of treatment with the compound at the dose of 0.75 uM. Type of experiment: functional, Mus musculus. In short, it runs like this: (§1)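 Log-phase L1210 cells treated 48 h, washed twice in ice-cold incomplete medium, extracted with 0.6 N perchloric acid and freeze-fractured three times. Polyamines are quantified by HPLC. PUT, SPD and SPM are expressed as percent of untreated control.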

Experiment [2] relates to L1210. Nature of the experiment: Spermine(SPM) levels in L1210 cells after 48 hr of treatment with the compound at the dose of 10 uM. In kind it is functional, Mus musculus. The procedure, abridged:
as §1

Experiment [3] deals with L1210. Nature of the experiment: Spermidine(SPD) levels in L1210 cells after 48 hr of treatment with the compound at the dose of 0.75 uM. In kind it is functional, Mus musculus. In short, it runs like this:
as §1

Experiment [4] concerns L1210. Nature of the experiment: Spermine(SPM) levels in L1210 cells after 48 hr of treatment with the compound at the dose of 0.75 uM. Type of experiment: functional, Mus musculus. The procedure, abridged:
as §1

Experiment [5] relates to L1210. Nature of the experiment: Spermine(SPM) levels in L1210 cells after 48 hr of treatment with the compound at the dose of 0.15 uM. In kind it is functional, Mus musculus. The procedure, abridged:
as §1

In experiment [6] the test system is L1210. Nature of the experiment: Putrescine(PUT) levels in L1210 cells after 48 hr of treatment with the compound at the dose of 10 uM. In kind it is functional, Mus musculus. The procedure, abridged: as §1
The test system of experiment [7] is S-adenosylmethionine decarboxylase (Mus musculus). Nature of the experiment: Effect of compound on S-Adenosyl-methionine decarboxylase in L1210 cells. Set-up: unit not given here.
Experiment [8] addresses T1, Ornithine decarboxylase (Mus musculus) (UniProt P00860).
T1 sequence (whole entry): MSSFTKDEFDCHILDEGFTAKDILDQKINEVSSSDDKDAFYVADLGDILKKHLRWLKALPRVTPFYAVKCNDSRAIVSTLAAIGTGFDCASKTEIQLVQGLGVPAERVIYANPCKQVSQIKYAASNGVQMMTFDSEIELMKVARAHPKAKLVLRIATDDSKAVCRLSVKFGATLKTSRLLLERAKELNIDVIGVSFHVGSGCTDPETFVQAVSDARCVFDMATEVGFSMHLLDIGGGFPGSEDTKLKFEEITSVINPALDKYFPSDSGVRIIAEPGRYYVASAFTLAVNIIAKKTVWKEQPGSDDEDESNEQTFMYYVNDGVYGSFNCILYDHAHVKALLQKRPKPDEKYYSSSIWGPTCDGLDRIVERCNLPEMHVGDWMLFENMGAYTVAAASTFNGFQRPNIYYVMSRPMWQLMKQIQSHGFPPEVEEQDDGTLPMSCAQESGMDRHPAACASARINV
Nature of the experiment: Effect of compound on Ornithine decarboxylase (ODC) […] in L1210 cells. In kind it is cell-based. The procedure, abridged: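 L1210 cells treated 4 h at 1 µM, with an additional arm at 10 µM for 4 h. ODC activity is expressed as percent of untreated control. Each run includes untreated cells as negative control and a DEHSPM-treated positive control. Values are the mean of at least three experiments.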

Experiment [9] relates to L1210. Nature of the experiment: Effect of compound on Spermidine/Spermine N'-Acetyltransferase(SSAT) in L1210 cells. In kind it is cell-based. The procedure, abridged: (§2)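 L1210 cells treated 48 h at 10 µM, or 2 µM for DENSPM. SSAT is quantified as [14C]-N1-acetylspermidine formed from spermidine and [14C]acetyl-CoA. Values are the mean of at least three experiments.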

Experiment [10] deals with L1210. Nature of the experiment: Spermidine(SPD) levels in L1210 cells after 48 hr of treatment with the compound at the dose of 10 uM. In kind it is functional, Mus musculus. In short, it runs like this:
as §1

The test system of experiment [11] is L1210. Nature of the experiment: Putrescine(PUT) levels in L1210 cells after 48 hr of treatment with the compound at the dose of 0.15 uM. Type of experiment: functional, Mus musculus. In short, it runs like this:
as §1

Experiment [12] concerns L1210. Nature of the experiment: Spermidine(SPD) levels in L1210 cells after 48 hr of treatment with the compound at the dose of 0.15 uM. In kind it is functional, Mus musculus. In short, it runs like this:
as §1

Experiment [13] concerns L1210. Nature of the experiment: Spermine(SPM) levels in L1210 cells after 48 hr of treatment with the compound at the dose of 100 uM. Type of experiment: functional, Mus musculus. In short, it runs like this: as §1
The test system of experiment [14] is L1210. Nature of the experiment: Spermidine(SPD) levels in L1210 cells after 48 hr of treatment with the compound at the dose of 100 uM. In kind it is functional, Mus musculus. In short, it runs like this:
as §1

For experiment [15], the system named is L1210. Nature of the experiment: Growth inhibition of L1210 cells was measured in the presence of nine different concentrations: 0,0.03,0.1,0.3,1,3,10,30, and 100 uM after 48 hours. In kind it is functional, cell-based. As to conditions: Mus musculus, L1210, 48 h. The procedure, abridged: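 L1210 leukemia cells were kept in log growth in RPMI-1640 with 10% FBS, HEPES-MOPS and 1 mM aminoguanidine at 37 °C under 5% CO2. Cultures at 0.5-1.0 × 10^5 cells/mL were dosed with filtered aqueous compound and counted by Coulter counter at 48 h, then reseeded and counted again at 96 h.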

Experiment [16] has as its system L1210. Nature of the experiment: Putrescine(PUT) levels in L1210 cells after 48 hr of treatment with the compound at the dose of 100 MicroM. In kind it is functional, Mus musculus. The procedure, abridged:
as §1

Experiment [17] deals with L1210. Nature of the experiment: Effect of compound on Spermidine/Spermine N'-Acetyltransferase (SSAT) in L1210 cells. In kind it is cell-based. The procedure, abridged:
as §2

The test system of experiment [18] is L1210. Nature of the experiment: Spermidine(SPD) levels in L1210 cells after 48 hr of treatment with the compound at the dose of 2 uM. In kind it is functional, Mus musculus. The procedure, abridged:
as §1

The subject of experiment [19] is L1210. Nature of the experiment: Growth uM after 48 hours. As to conditions: Mus musculus, L1210, 48 h. Type of experiment: functional, cell-based.
In experiment [20] the test system is L1210. Nature of the experiment: Putrescine(PUT) levels in L1210 cells after 48 hr of treatment with the compound at the dose of 2 uM. In kind it is functional, Mus musculus. The procedure, abridged:
as §1

In experiment [21] the test system is L1210. Nature of the experiment: Growth uM after 96 hours. In kind it is functional, cell-based. As to conditions: Mus musculus, L1210, 96 h.
The test system of experiment [22] is L1210. Nature of the experiment: Ki was estimated by competitive inhibition of [3H]SPD transport by L1210 cells. Type of experiment: functional, cell-based, Mus musculus. In short, it runs like this:
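L1210 cells incubated 20 min at 37 °C in medium with 1-10 µM [3H]spermidine, alone or with 10, 25 or 50 µM analogue. Cells are then washed with cold medium containing 1 mM SPD, digested in NaOH at 60 °C and counted by scintillation. Ki is taken from substrate-competitive inhibition kinetics; values are means of two or three experiments.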

Experiment [23] has as its system L1210. Nature of the experiment: Spermine(SPM) levels in L1210 cells after 48 hr of treatment with the compound at the dose of 2 uM. Type of experiment: functional, Mus musculus. The procedure, abridged:
as §1

For experiment [24], the system named is L1210. Nature of the experiment: Putrescine(PUT) levels in L1210 cells after 48 hr of treatment with the compound at the dose of 200 uMicroM. Type of experiment: functional, Mus musculus. The procedure, abridged: as §1
Experiment [25] concerns L1210. Nature of the experiment: Putrescine(PUT) levels in L1210 cells after 48 hr of treatment with the compound at the dose of 40 uM. Type of experiment: functional, Mus musculus. In short, it runs like this: as §1
The subject of experiment [26] is L1210. Nature of the experiment: Spermidine(SPD) levels in L1210 cells after 48 hr of treatment with the compound at the dose of 200 uM. In kind it is functional, Mus musculus. In short, it runs like this:
as §1

Experiment [27] deals with L1210. Nature of the experiment: Spermine(SPM) levels in L1210 cells after 48 hr of treatment with the compound at the dose of 40 uM. In kind it is functional, Mus musculus. In short, it runs like this:
as §1

The subject of experiment [28] is L1210. Nature of the experiment: Spermine(SPM) levels in L1210 cells after 48 hr of treatment with the compound at the dose of 200 uM. Type of experiment: functional, Mus musculus. In short, it runs like this:
as §1

Experiment [29] relates to L1210. Nature of the experiment: Spermidine(SPD) levels in L1210 cells after 48 hr of treatment with the compound at the dose of 40 uM. In kind it is functional, Mus musculus. The procedure, abridged: as §1
[30] abbreviates: in the assay text read “1 uM” for “10 uM”.

Molecules are shown by their SMILES.

With `CCNCCCCNCCCCNCCCCNCC` [DIETHYLHOMOSPERMINE], the Activity with L1210 [1] is recorded as 49; with L1210 [2] it was 57; with L1210 [3], 40; in the experiment with L1210 [4] it was 101; in the experiment with L1210 [5] it was 110; in the experiment on L1210 [6] it was 3. Moreover, the Activity was found to be 41 in experiment [7]; 7 in experiment [8]; 110 in the experiment on L1210 [9]; 1 with L1210 [10]; 97 with L1210 [11]; 91 with L1210 [12].

For `CCNCCCNCCCNCCCNCC` [BIS(ETHYL)NORSPERMINE], the Activity in the experiment with L1210 [2] (setting [30]) is 94; in the experiment with L1210 [13], 30; in the experiment with L1210 [14] it was 6; with L1210 [6] (setting [30]), 66; in experiment [7] it was 42; in [8] it was 7. The Activity in the experiment with L1210 [16] turned out to be 0; with L1210 [10] (setting [30]), 46; in the experiment on L1210 [17] it was 1470. Also, the half-maximal inhibitory concentration (IC50) in the experiment on L1210 [15] is 20000 nM.

Turning to `CCNCC[C@H](O)CNCCCCNC[C@@H](O)CCNCC` [IVOSPEMIN], the Activity in the experiment on L1210 [2] amounted to 53; in the experiment on L1210 [18], 11; with L1210 [20] it was 3; in the experiment on L1210 [6] it was 3; in experiment [7], 52; in experiment [8], 17. The Activity with L1210 [23] was 62; in the experiment on L1210 [9], 114; in the experiment with L1210 [10] it was 4. For the same molecule, the IC50 with L1210 [19] amounted to 2000 nM; with L1210 [21], 60 nM. The Ki in the experiment on L1210 [22] is 2400 nM.

In [8], `CCNC[C@H](O)CNCCCNC[C@@H](O)CNCC` displayed an Activity of 61.

Turning to `CCNCC[C@@H](O)CNCCCCNC[C@H](O)CCNCC`, the IC50 in the experiment on L1210 [19] was 40000 nM; in the experiment on L1210 [21] it was 80 nM. Besides, the Activity in the experiment on L1210 [24] was 4; in the experiment on L1210 [25], 5; in [7], 68; with L1210 [26] it was 13; in experiment [8], 55; in the experiment on L1210 [9], 102. For the same molecule, the Activity with L1210 [27] is 107; in the experiment on L1210 [28], 104; in the experiment on L1210 [29], 19. The Ki in the experiment on L1210 [22] is 1700 nM.

On to `CCNC[C@@H](O)CNCCCNC[C@H](O)CNCC`, for which, in experiment [8], the Activity was determined as 35.
